Data set [1] in a line: Selectivity index, ratio of CC50 for HEL cells to EC50 for thymidine kinase deficient Varicella-Zoster virus 07-1. Type of data set: toxicity. The following applies: human, read-out: Ratio CC50/EC50. The method in brief: (§1)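 HEL fibroblast monolayers inoculated with 100 CCID50 HCMV (AD-169, Davis) or 20 PFU VZV (TK+ Oka, TK− 07-1). Adsorbed 1–2 h, inoculum removed, then incubated with compound dilutions. HCMV cytopathicity or VZV plaques scored once untreated infected controls reached completion. EC50 is 50% reduction. SI is CC50/EC50, and the potency ratio is the ratio of EC50s.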

The test system of data set [2] is Human betaherpesvirus 5. Description: Antiviral activity against HCMV Davis strain infected in HEL cells assessed as inhibition of virus-induced cytopathic effect. Type of data set: functional, cell-based. To be noted: Human betaherpesvirus 5, Davis. The method in brief: as §1
Data set [3] in a line: Cytotoxicity against human HepG2.2.15 cells assessed as cell viability by tetrazolium dye uptake assay. The format is cell-based, HepG2 2.2.15. The method in brief: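 HepG2.2.15 cells (two integrated copies of HBV ayw1 genome) were seeded at 1.5 × 10^4 cells/well in DMEM with 2% FBS, 380 μg/mL G418, glutamine, antibiotics and nonessential amino acids. After 16−24 h, medium with various compound concentrations was added in triplicate and renewed on day 3. After 6 days of treatment, viability was read by MTS uptake and CC50 was calculated.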

Data set [4] in a line: Selectivity index, ratio of CC50 for human PHA-stimulated PBMCs to IC50 for CCR5 tropic HIV1 BaL infected in human PHA-stimulated PBMC.
Data set [5] has as its system Human alphaherpesvirus 3. As to the kind of experiment: Antiviral activity against thymidine kinase expressing Varicella-Zoster virus Oka strain assessed as inhibition of plaque formation. Type of data set: functional. To be noted: Human alphaherpesvirus 3, strain Oka vaccine. In short, it runs like this: as §1
Data set [6] can be described thus: Cytotoxicity against human TZM-bl cells assessed as cell viability by tetrazolium dye assay. Type of data set: cell-based.
The subject of data set [7] is Human immunodeficiency virus 1. Description: Selectivity ratio of EC50 for tenofovir-resistant CXCR4-tropic HIV-1 NL4-3 harboring reverse transcriptase K65R mutant infected in human MT4 cells to EC50 for CXCR4-tropic HIV-1 NL4-3 infected in human MT4 cells. Type of data set: functional. In short, it runs like this:
(§2)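 MT-4 cells, 1 × 10^4 per well, given compound dilutions and wild-type NL4-3 or K65R NL4-3. Virus titred to give 85–95% cell killing at day 6. Incubated 6 days at 37 °C, 5% CO2. Viability read by XTT at 450/650 nm. EC50 from CPE reduction and toxicity from uninfected drug wells, by four-parameter fit. Fold change is K65R EC50 over wild-type EC50.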

The subject of data set [8] is Human immunodeficiency virus 1. As to the kind of experiment: Antiviral activity against CXCR4-tropic HIV-1 NL4-3 infected in human TZM-bl cells assessed as inhibition of virus-induced cytopathic effect preincubated with cells for 30 mins followed by viral infection measured after 48 hrs in presence of p-24 HIV-1 Ag by luciferase reporter gene assay. The following applies: Human immunodeficiency virus 1, NL4-3, TZM-bl. Type of data set: functional, cell-based. The method in brief: (§3)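 TZM-bl cells, 1 × 10^4 per well in DMEM with 10% FBS and 10 mM […], incubated 30 min at 37 °C with compound. Then HIV-1 NL4.3 (X4) or BaL (R5) added at 100 pg p24 Ag per well. After 48 h, cells lysed with luciferase substrate. Tat-induced luminescence read after 10 min dark incubation as a measure of replication.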

For data set [9], the system named is Human immunodeficiency virus 1. As to the kind of experiment: Potency index, ratio of (S)-9-[3-Fluoro-2-(phosphonomethoxy)propyl]adenine EC50 to compound EC50 for CCR5 tropic HIV1 BaL infected in human TZM-bl cells. The format is functional.
Data set [10] is described as follows: Cytotoxicity against human MT4 cells assessed as reduction in cell viability after 6 days by XTT tetrazolium dye-based assay. The method in brief: as §2
Data set [11] deals with Human immunodeficiency virus 1. Description: Antiviral activity against CXCR4-tropic HIV-1 NL4-3 infected in human MT4 cells assessed as inhibition of virus-induced cytopathic effect after 6 days by XTT dye based assay. The format is functional, cell-based. The following applies: Human immunodeficiency virus 1, NL4-3, MT4, 144 h. The method in brief:
as §2
A general note: Cytopathic effects are the visible damage that an infection or toxin causes in cultured cells.

Data set [12] in a line: Selectivity index, ratio of CC50 for HepG2.2.15 cells to EC50 for HBV ayw1 infected in human HepG2(2.2.15) cells assessed as reduction in viral replication by measuring intracellular viral DNA copy. In short, it runs like this: (§4)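 Run as the HepG2.2.15 6-day assay (triplicate compound, medium with compound renewed at day 3). At the end, total intracellular DNA was isolated from the cells and HBV DNA copy number measured by TaqMan qPCR. EC50/EC90 derived; SI is CC50/EC50.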

Data set [13] has as its system Human immunodeficiency virus 1. Description: Antiviral activity against tenofovir-resistant CXCR4-tropic HIV-1 NL4-3 harboring reverse transcriptase K65R mutant infected in human MT4 cells assessed as inhibition of viral replication inhibition of virus-induced cytopathic effect after 6 days by XTT dye based assay. Type of data set: functional, cell-based. The following applies: Human immunodeficiency virus 1, NL4-3, MT4, 144 h. The method in brief:
as §2

A short description of data set [14]: Cytotoxic activity against HEL cells assessed as alteration of cell morphology after 3 days by microscopic method. Type of data set: cell-based. To be noted: human. In short, it runs like this: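 HEL cells with compound; MCC is the lowest concentration giving microscopically detectable alteration of cell morphology.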
Data set [15] relates to Human immunodeficiency virus 1. As to the kind of experiment: Antiviral activity against CXCR4-tropic HIV-1 NL4-3 infected in human PHA-stimulated PBMC assessed as inhibition of viral replication by measuring reduction in p24 antigen production preincubated with cells for 30 mins followed by viral infection measured on day 10 post infection in presence of IL-2 by ELISA. Type of data set: functional. The following applies: Human immunodeficiency virus 1, NL4-3. In short, it runs like this:
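PBMCs stimulated with 2 μg/mL PHA for 3 days at 37 °C, then 5 × 10^5 cells/ml preincubated 30 min at 37 °C with serial compound dilutions plus 2 ng/mL IL-2. Infected with 1500 pg/well HIV-1 BaL or 500 pg/well other isolates. IL-2 re-added on days 3 and 6. Supernatant p24 Ag measured by ELISA at day 10. EC50 is 50% inhibition of replication.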
In general terms: ELISA stands for enzyme-linked immunosorbent assay.

Data set [16] deals with Human alphaherpesvirus 3. As to the kind of experiment: Potency index, ratio of (S)-9-[3-Fluoro-2-(phosphonomethoxy)propyl]adenine EC50 to compound EC50 for thymidine kinase expressing Varicella-Zoster virus Oka. Type of data set: functional, strain Oka vaccine. In short, it runs like this:
as §1

Another data set deals with Hepatitis B virus. As to the kind of experiment: Antiviral activity against HBV ayw1 infected in human HepG2(2.2.15) cells assessed as reduction in viral replication by measuring intracellular viral DNA copy number after 6 days byr by real-time qPCR assay. Type of data set: functional, cell-based. The following applies: ayw1, HepG2 2.2.15, 144 h. The method in brief:
as §4
In general terms: In qPCR the cycle at which signal appears reflects the starting amount.

Data set [17] deals with Human betaherpesvirus 5. Description: Antiviral activity against Human cytomegalovirus AD169 infected in HEL cells assessed as inhibition of virus-induced cytopathic effect. The format is functional, cell-based. The following applies: Human betaherpesvirus 5, AD169, HEL. The method in brief:
as §1

The test system of data set [18] is Human alphaherpesvirus 3. Description: Antiviral activity against thymidine kinase deficient Varicella-Zoster virus 07-1 infected in HEL cells assessed as inhibition of plaque formation. Type of data set: functional, cell-based. The following applies: Human alphaherpesvirus 3, 07-1, HEL. In short, it runs like this:
as §1

Data set [19] has as its system Human immunodeficiency virus 1. As to the kind of experiment: Antiviral activity against CCR5 tropic HIV1 BaL infected in human TZM-bl cells assessed as inhibition of virus-induced cytopathic effect preincubated with cells for 30 mins followed by viral infection measured after 48 hrs in presence of p-24 HIV-1 Ag by luciferase reporter gene assay. The format is functional, cell-based. The following applies: Human immunodeficiency virus 1, BaL. The method in brief: as §3

The nature of data set [20]: Selectivity index, ratio of CC50 for human PHA-stimulated PBMC to IC50 for CXCR4-tropic HIV-1 NL4-3 infected in human PHA-stimulated PBMC.

As usually defined, the EC50 is the concentration that produces a half-maximal response. A word on the CC50: it is the concentration that lowers cell viability or growth by half. As a reminder, the IC50 is the point on the concentration scale where inhibition reaches its midpoint. For orientation: EC90 means the concentration needed for an effect of 90%. As for `CCCCCOC(=O)C[C@H](NP(=O)(CO[C@H](CF)Cn1cnc2c(N)ncnc21)Oc1ccccc1)C(=O)OCCCCC` (some centres not stated), the selectivity ratio in [1] came out at 34. The EC50 in the data set on Human betaherpesvirus 5 [2] was 6280 nM; in the data set on Human alphaherpesvirus 3 [5], 50 nM; in data set [8], 10 nM; in data set [11] it was 30 nM; in data set [13] it was 170 nM; in the data set with Hepatitis B virus it was 20 nM. In addition, the results for the concentration for a half-maximal effect (EC50) (with Human betaherpesvirus 5 [17]; with Human alphaherpesvirus 3 [18]; in data set [19]) were 3970 nM, 57 nM and 4 nM, respectively. Moreover, the half-maximal cytotoxic concentration (CC50) in [3] is 20300 to 22600 nM; in data set [6], 33200 nM. Also, the “Ratio CC50/IC50” value in data set [4] is on record as >113; in [20], >827. Further, the figures for the “Ratio EC50” value (in data set [7]; in [9]; with Human alphaherpesvirus 3 [16]) were 5.7, 1500 and 2000, respectively. The cytotoxic concentration (CC50) at 144 h in data set [10] is > 1000 nM. Besides, the “Ratio CC50/EC50” value in data set [12] turned out to be 1017. Besides, the MCC at 72 h in [14] was found to be 31.4 µM. For the same molecule, the concentration for half-maximal inhibition (IC50) in [15] came to 3 nM. Besides, in the data set on Hepatitis B virus, the EC90 was 6080 nM.

The record behind these values is ChEMBL document CHEMBL4038313, “Expanding the Antiviral Spectrum of 3-Fluoro-2-(phosphonomethoxy)propyl Acyclic Nucleoside Phosphonates: Diamyl Aspartate Amidate Prodrugs” (J Med Chem, 2017).
